Data on six compounds can be found in publication PMC5720355 (ACS chemical biology, 2017).

Assay [1] deals with human constitutive 20S proteasome (CT-L, β5) (Homo sapiens, UniProt P25787+P60900). Briefly: Proteasome activity assay, 20S chymotrypsin-like. Format: biochemical. As to conditions: for enhancement of 20S proteolytic (CT-L) activity, in words: CT-L peptide substrate.
The target of assay [2] is human constitutive 20S proteasome (T-L, β2) (Homo sapiens, UniProt P25787+P60900). The assay can be described thus: Proteasome activity assay, 20S tryptic-like. The format is biochemical. As to conditions: read-out: EC50, tryptic-like (T-L) activity; Boc-LRR-AMC.
Assay [3] concerns the target human constitutive 20S proteasome (Casp-L, β1) (Homo sapiens, UniProt P25787+P60900). Briefly: Proteasome activity assay, 20S caspase-like. As to conditions: read-out: EC50, caspase-like (Casp-L) activity; Z-LLE-AMC. Format: biochemical.
Another assay addresses 26S proteasome (Homo sapiens, UniProt P25787+P60900). Briefly: Proteasome activity assay, 26S-mediated proteolysis of CT-L peptide probe. Format: biochemical. A digest of the protocol: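 Pre-incubate 1nM human 26S proteasome with test compound for 10 min at RT in 50mM Tris-HCl pH 7.5 containing 5mM MgCl2 and 2.5mM ATP. Add Suc-LLVY-AMC (10μM) and read the fluorescence increase per minute for 1 h at 37 °C (380-460nm). Express activity as fold of vehicle control.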

In assay [4] the target is purified human 20S proteasome with α-synuclein and GAPDH (Homo sapiens, UniProt P25787+P60900). Briefly: In vitro degradation of α-synuclein. The format is biochemical. Put shortly: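 Pre-incubate 15nM purified human 20S with test compound (3, 10, 30 μM) or vehicle for 20 min at RT in 20mM HEPES pH 7.4, 2mM EDTA, 1mM EGTA. Add recombinant α-synuclein and GAPDH (0.5μM each, final) and incubate 1 h at 37 °C. Immunoblot α-syn and GAPDH. Controls: reactions without 20S, and 20S pre-treated with bortezomib (3μM).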

Assay [5] has as its target purified 20S proteasome with tau441 and GAPDH (Homo sapiens, UniProt P25787+P60900). The assay can be described thus: In vitro degradation of tau441. Format: biochemical. The note with it: compounds 30 μM; SDS 0.02%. A digest of the protocol:
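Pre-incubate 15nM purified human 20S proteasome with test compound or vehicle for 20 min at RT in 20mM HEPES pH 7.4, 2mM EDTA, 1mM EGTA. Add recombinant tau441 plus GAPDH (0.1μM each, final) and incubate 1 h at 37 °C. Resolve on a 4-20% tris-glycine gel and immunoblot. Quantify tau by densitometry against untreated tau control.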

For assay [6], the system named is HEK 293 cells stably expressing ODC-GFPSpark. Briefly: ODC-GFPSpark degradation in HEK 293T cells, immunoblot. Format: cell-based, human. As to conditions: 50 μM, 24 h, cycloheximide 20 μg/mL. In general terms: In western blotting, separated proteins are transferred to a membrane and probed.
Assay [7] relates to Glioblastoma (U87-MG) cells. The assay can be described thus: Tau degradation in U87MG cells, immunoblot. Format: cell-based, human. As to conditions: 50 μM, 24 h, cycloheximide 20 μg/mL.
Another assay has as its system 20S proteasome. The note with it: read-out: EC50, enhancing 20S mediated protein degradation; cited from earlier work.

One may read the EC50 as the concentration needed to bring the measured effect to its halfway point. Turning to `O=S(=O)(O)CCCCN1c2ccccc2Sc2ccccc21` [compound 2], the “enhancement of 20S proteolytic (CT-L) activity, in words” value (“enhancement of 20S proteolytic” below) in assay [1] was “enhanced 20S proteolytic activity”. For the same compound, in assay [1] (at 10 μM), the “fold enhancement of 20S activity” value was around 4 fold. In addition, in assay [1] (concentration response up to 70 μM, CT-L substrate), the “concentration above which 20S activity drops” value was above 35 µM. Also, the half-maximal effective concentration (EC50) in assay [2] is 10 µM; in assay [3], 4.8 µM. In addition, the “effect on 26S-mediated proteolysis of the CT-L peptide probe” value on 26S proteasome is on record as “did not affect”. In addition, the “rate of 20S-mediated degradation of α-syn compared to 20S/vehicle control” value in assay [4] (3, 10 and 30 μM, concentration-dependent) is on record as “significantly enhanced”. The “α-Syn levels in the absence of 20S or with 20S pretreated with bortezomib” value in assay [4] (BTZ 3 μM) was “unaffected”. Also, in assay [4] (any of the concentrations tested (3, 10, 30 μM)), the “20S-mediated degradation of the structured protein GAPDH” value is reported as “does not enhance”. The “rate of 20S-mediated degradation of tau compared to 20S/vehicle control” value (from here on “rate … of tau compared to 20S/vehicle control”) in assay [5] is “significantly enhance”. Further, the “GFP-ODC levels compared to controls” value in [6] was “reduced GFP-ODC levels”. In assay [7], the “tau concentrations compared to the vehicle control” value is “significantly reducing tau concentrations”.

On to `CN(C)CCCN1c2ccccc2Sc2ccc(Cl)cc21` [chlorpromazine, reference compound], for which the “enhancement of 20S proteolytic” value in [1] is “enhanced 20S proteolytic activity”. Further, the “rate … of tau compared to 20S/vehicle control” value in assay [5] is listed as “significantly enhance”. Further, the “GFP-ODC levels compared to controls” value in assay [6] is “reduced GFP-ODC levels”. The “tau concentrations compared to the vehicle control” value in assay [7] is reported as “significantly reducing tau concentrations”.

In the case of `CCCCCCCCCCCCOS(=O)(=O)[O-].[Na+]` [SDS, sodium dodecyl sulfate], in assay [5], the “rate … of tau compared to 20S/vehicle control” value is reported as “prevents”.

As for `CC(C)CCCN1c2ccccc2Sc2ccccc21` [compound 1], the “tau concentrations compared to the vehicle control” value in assay [7] is “modest clearance of tau”.

`O=S(=O)(O)CCCN1c2ccccc2Sc2ccc(Cl)cc21` [compound 3]: the “enhancement of 20S proteolytic” value in [1] is “no significant enhancement”.

For the compound `CCCCC/C=C\C/C=C\C/C=C\C/C=C\CCCC(=O)Nc1ccc(O)cc1` [AM-404], the EC50 in the assay with 20S proteasome is around 32 µM.
